The data set relates to MS2 coat protein. The data set is described as follows: apparent Kd, MS2 coat protein; higher = weaker binding; RNA-MaP array; FMN 200 µM where present. An outline of the steps:
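Apparent Kd: the median of filtered binding-curve fits from single clusters. Designs were transcribed on Illumina sequencing-chip clusters by stalled E. coli RNA polymerase and titrated with SNAP-549-labelled MS2 coat protein from 0.7 or 1.5 nM, doubling to 3 µM, in 100 mM Tris-HCl pH 7.5, 80 mM KCl, 4 mM MgCl2, BSA, DTT, yeast tRNA and Tween-20. Each series ran without and then with constant ligand, and green signal was normalised to red-channel RNA signal and control-cluster median Fmax.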

Where [1] appears, read: designed as: ON switch for flavin mononucleotide, no ligand.
Where [2] appears, read: ligand present: flavin mononucleotide, designed as: ON switch for flavin mononucleotide.
[3] abbreviates: designed as: OFF switch for flavin mononucleotide, no ligand.
The mark [4] stands for this setting: ligand present: flavin mononucleotide, designed as: OFF switch for flavin mononucleotide.

These results are taken from the EternaBench riboswitch data.

As usually defined, the apparent Kd is the concentration giving half-maximal binding under the conditions of the assay. As for “UUAAUUAUACAAGGAUAUCUAUUGUAGUUUCGACUUACAUGAGGAUCACCCAUGUUUUUAUGUUUAGAGAAGGUGUAUUUUCAG”, the “apparent Kd” value turned out to be 104 nM under setting [1] and 77.3 nM under setting [2].
With “CCUUUUGUAUAAGGAUAUGUAACAAGGCGUAGGUGGGUAGGACUUGCGCUUACAGAAGGUAUACAUGAGGAUCACCCAUGUCGA”, the “apparent Kd” value amounted to 32.4 nM under setting [3] and 240 nM under setting [4].
For “GACGAGGGAGGAUAUGCACGAGGGAUAUCUGACAUGCCUAUACAUGAGGAUCACCCAUGUAGAAGGCCCAGAUA”, in that order: 10.6 nM and 13.1 nM.
As for “CACUCACAUGAGGAUCACCCAUGUCCUAGCAGGUCAGGAUAUAGCUCGGAUGCGUUGAGUCUAGAAGGGACACGUU”, the “apparent Kd” value is, setting by setting: under setting [1], 96.7 nM; under setting [2], 62.5 nM.
For the sequence “ACAUUUUAUGCAGGAUAUUGACUUUGGAUUAAACAAGAAGGGCAUUACAUGAGGAUCACCCAUGUUUUAUUGGUAUAUAAGUUC”, the “apparent Kd” value worked out at 13.9 nM under setting [3] and 17.1 nM under setting [4].
As to “UCGAUUAUACAAGGAUAUCAAUUGUAAUUGAGACUUACAUGAGGAUCACCCAUGUUAAUAUUUUUUGAGAAGGUGUAUUUUCAG”, the “apparent Kd” value is 47.3 nM under setting [1] and 26.8 nM under setting [2].
For the sequence “AUAAUGCGAGGAUAUACAUGAGGAUCACCCAUGUAAUUCAAUCGGAGAGCCACAUUACGUAGAAGGUGCAUUAA”, the “apparent Kd” value runs as follows: under setting [3], 17 nM; under setting [4], 23 nM.
Take “CCUCCCUGAGGAUAUCCACCCUCAUACAUGAGGAUCACCCAUGUUCAACCCUGGGUACCCGGAGAAGGCAGAUUUC”: the “apparent Kd” value is, setting by setting: under setting [3], 116 nM; under setting [4], 175 nM.
For “AGAGCCUCGUGAGGAUAUACAUGAGGAUCACCCAUGUAAAUGAAAGAUAACGAGGAAACUCGAAUGUAGAAGGCACGAGGCUCA”, in that order: 24.4 nM and 182 nM.
“AUUAUUUAUAGUUAUUGGUAUUUGACAGAAGGUGAAAGUGUCACAUGAGGAUCACCCAUGUUCUUCAAGGAUAUGUUGGUAUAC”: the “apparent Kd” value came to 66.1 nM under setting [1] and 11.8 nM under setting [2].
For the sequence “UUCAGGGAUCAAGGAUAUCUAUAAACAUGCGGACAUGAGGAUCACCCAUGUUGAUUACCCAUGUGGGAGAAGGUGAACAUGAGG”, the “apparent Kd” value is, setting by setting: under setting [1], 44.7 nM; under setting [2], 20.6 nM.
Take “GAGUAGUUAAAAGGAUAUUGAUUAUUGUAGGAUCAAGAAGGUUUUAACAUGAGGAUCACCCAUGUAGGACUAUAAAUGUGAAAA”: the “apparent Kd” value by setting is: under setting [1], 17.5 nM; under setting [2], 15 nM.
As to “GUUUAGUGAGGAUAUGUGGCGUCGAUCGAGCGCGGUCUGCUACAGAAGGCACAUGAGGAUCACCCAUGUUUCUC”, the “apparent Kd” value by setting is: under setting [3], 258 nM; under setting [4], 371 nM.
For “AGCUGACAAGGAUAUACUCGGGAUGCUAGUCGCGCAGAAGCACAUGAGGAUCACCCAUGUAGAAGGUGUCAGAA”, in that order: 158 nM and 83.2 nM.
Regarding “GCACCUGCGUAGAAGGUACUAUAUAAUGCAGUGUAAGGAUAUACAUACAUGAGGAUCACCCAUGUAAAUGGAAUUUGCAGGUGC”, the “apparent Kd” value runs as follows: under setting [1], 12.2 nM; under setting [2], 10.3 nM.
In the case of “AAAGCGGGAUAGAAGGUCUGCUUGGUGUAUUACAUGAGGAUCACCCAUGUAGAAGGAUAUAUCUCAUUCUUGGGCUCACCCAAA”, the “apparent Kd” value reads like this: under setting [3], 208 nM; under setting [4], 367 nM.
For “GUAGAGUCAGGAUAUACAAAACCAUCGAUAGAUGGAUCCAUACAUGAGGAUCACCCAUGUAGAAGGGACUCUAC”, the “apparent Kd” value runs as follows: under setting [3], 20.3 nM; under setting [4], 21.5 nM.
For “CGAGUUUUUGAGAAGGCAUAUAAUAAGAUUUCCCAUGUUAACAUGAGGAUCACCCAUGUUUAGUAUGAGGAUAUCAGUAGGUCG”, in that order: 5.79 nM and 5.8 nM.
For “UUCUCGAUGUAGAAGGCCGCGUCCGGCUCACGCGGAGGAUAUACAUGAGGAUCACCCAUGUGUCUGUGGCUUAUAAGGUACGGA”, in that order: 98.8 nM and 67.7 nM.
Turning to “GCAUGCGUUCGAGGAUAUCGGUGAGCAACGGAACGAGAAGGCGAUCGAAUGUCACAUAUUAUGUACAUGAGGAUCACCCAUGUA”, the “apparent Kd” value runs as follows: under setting [1], 104 nM; under setting [2], 43.4 nM.
Regarding “AUCAUGAGAGGAUAUACAUGAGGAUCACCCAUGUUGUUAACACCAUGAGCUCAUUUACGUAGAAGGCUCAUUUG”, the “apparent Kd” value runs as follows: under setting [3], 28.1 nM; under setting [4], 51.9 nM.
For the sequence “AUUAUUAUAUUAUACAUGAGGAUCACCCAUGUUAUAAGUCAUGAGGAUAUGGUAUUGUAGUUAUUCCAGAAGGCAUUUAACUUA”, the “apparent Kd” value under setting [1] is 11.4 nM and the “apparent Kd” value under setting [2] was found to be 7.05 nM.
Consider “UUGAAUUAUAAGGAUAUGGGAGUCGAUAGACACCCAGAAGGUAUAACAUGAGGAUCACCCAUGUGUCCUAUCUU”, for which the “apparent Kd” value reads like this: under setting [3], 22.2 nM; under setting [4], 23.4 nM.
Regarding “UGGUCAUGAUCAGGAUAUUAACAUGGGCUACAUUAAGAAGGGAUAGUGAGAUACGAACAUGAGGAUCACCCAUGUUGUGUUGUU”, the “apparent Kd” value by setting is: under setting [1], 26.8 nM; under setting [2], 21.2 nM.
On to “AUUAUAUAGAAAGGAUAUAGAAUAUUAUUUUAACAUGAGGAUCACCCAUGUAACCUUAUGUGUAGCUAGAAGGUUCAUUUAUUA”, for which the “apparent Kd” value under setting [3] is 61.8 nM and the “apparent Kd” value under setting [4] is 78.1 nM.
For “AUACGUGAGAAGGAUAUCACUCGCCAAAGGCGUUGAGAAGGUUUCACAUGAGGAUCACCCAUGUGCUCUUCUAG”, in that order: 27.7 nM and 61.5 nM.
“GACCAGGCAGGAUAUACAUGAGGAUCACCCAUGUGUCUGCGUUGGGCACGUGAACACGGUAGAAGGGCCUUGAC”: the “apparent Kd” value is, setting by setting: under setting [3], 12.2 nM; under setting [4], 22.9 nM.
With “CGUGUUCCACAGAAGGCAUGGGACACAUGAGGAUCACCCAUGUCACUGAUGAGGAUAUGUAAAAGGAGCGAGGUGCAAGAAUAG”, the “apparent Kd” value was 158 nM under setting [1] and 23.7 nM under setting [2].
Take “CGCUCAAGAGAGAAGGAUUGAAUCAGAAGGCGUUACAUGAGGAUCACCCAUGUAUAGUAGUGUAACGAGGAUAUGAAAUGAGCG”: the “apparent Kd” value amounted to 133 nM under setting [3] and 437 nM under setting [4].
In the case of “AAGGCCUAUUCCAGGACUAUCGUACUAGAAGGGUGACUUGACAUGAGGAUCACCCAUGUACGAGCACAGGAUAUAGAUGAAAGG”, the “apparent Kd” value under setting [1] came to 42.7 nM and the “apparent Kd” value under setting [2] came to 20.2 nM.
In the case of “UAAAACGGAGGAUAUACUGACCCUCAAAACAGACGCGCUGGACAUGAGGAUCACCCAUGUAGAAGGCCGAAUGC”, the “apparent Kd” value by setting is: under setting [3], 26.3 nM; under setting [4], 61.9 nM.
For “UCUUACGGAGGAUAUACAUGAGGAUCACCCAUGUAUGGUACGUUGGCUCUACCUUAUAGUAGAAGGCCGGAAGG”, the “apparent Kd” value stood at 37 nM under setting [3] and 233 nM under setting [4].
For “UUGCUCAAAUGGGCAGGGACCUCACAUGAGGAUCACCCAUGUCAGGAUAUCCUAGUUUGGACGUAGGAGAAGGGACAGAGUAUC”, in that order: 227 nM and 171 nM.
With “AAAAGACAUGAGGAUCACCCAUGUGAAAACAUACAAGGAUAUGUGUGGAAACCGUACUAUACAGAAGGUGUAUGUC”, the “apparent Kd” value runs as follows: under setting [1], 34.8 nM; under setting [2], 20 nM.
For “CUUUUGUGAGGAUAUCAGUAGUAAUACAAUAGUAUUACUAUUGAGAAGGCACAUGAGGAUCACCCAUGUUCCUC”, the “apparent Kd” value reads like this: under setting [3], 39.4 nM; under setting [4], 156 nM.
Take “GACAUGAGGAUCACCCAUGUCCGGGCCAAGAGAAGAAAUACCAGAAGGACCGGCAGAAAUGUGCGGUAGGAUAUGGGAUUCGUG”: the “apparent Kd” value by setting is: under setting [1], 36.4 nM; under setting [2], 9.15 nM.
For the sequence “CCACGUCACAUUAACAUGAGGAUCACCCAUGUCUCUAGACAUGAGGAUAUGGAUCCUAAUUGGAUCCAGAAGGCAUGGACGUGG”, the “apparent Kd” value runs as follows: under setting [1], 1420 nM; under setting [2], 138 nM.
For “ACGGAACAUGAGGAUCACCCAUGUAUCUGAGAUAAGCUCUCGCAGGAUAUUCAGAGAAGCCUAUCGGAGAAGGGUGACAGCAAA”, in that order: 25.3 nM and 15.5 nM.
On to “GCCGAACAUGAGGAUCACCCAUGUCCGGGUAGUCAAGGAUAUGGGAAGGCAAUGCCGUGGCCAGAAGGUGGCUAUC”, for which the “apparent Kd” value by setting is: under setting [1], 99.3 nM; under setting [2], 21.3 nM.
For the sequence “AGGAUCCUAUCAAGACAAAUGUACAUGAGGAUCACCCAUGUGCAGGAUAUAGCUAGUUACGGUGGUUAGAAGGGCACGCCAAAA”, the “apparent Kd” value was found to be 8.98 nM under setting [3] and 13.3 nM under setting [4].
In the case of “UUUGUUUUGGUAGGAUAUACUUUUAUUUUCUCUUUCCUUACAUGAGGAUCACCCAUGUUUACAUUGUAGAAGGACCACUUUGUU”, the “apparent Kd” value under setting [3] turned out to be 20.8 nM and the “apparent Kd” value under setting [4] was 18.8 nM.
For “AAAAAGCGAGGAUAUACAUGAGGAUCACCCAUGUCAAAAGGUAAGACCGCAGAAAAAAGUAGAAGGCGCAAAAA”, in that order: 63 nM and 137 nM.
For the sequence “UAGACAUGAGGAUCACCCAUGUACUGGAUUUCAACGCGAUCACAGGAUAUACGGGAUUCGUCCACGUAGAAGGGUGACAACGUC”, the “apparent Kd” value by setting is: under setting [1], 143 nM; under setting [2], 35.1 nM.
With “UGAUAGGACAGAGGAUAUACCGAUAGGAUCUACUAUCGAACAAUCCUCACAUGAGGAUCACCCAUGUAGAAGGCUGUCCUAUCU”, the “apparent Kd” value under setting [3] was 25.2 nM and the “apparent Kd” value under setting [4] came to 284 nM.
Take “CGUAGGAUCCAGAAGGCAUGUACAUGAGGAUCACCCAUGUCGAAAGACAUGAGGAUAUGGAUCCUACGAAAAGUGCGAAAGCAC”: the “apparent Kd” value is, setting by setting: under setting [1], 56.4 nM; under setting [2], 6.15 nM.
As for “CACCGUAACAGAGGAUAUGAUACAUGAGGAUCACCCAUGUAAUAAAUGAGAAUUUCGAAUGUACCUCAGAAGGCUGGAACCGGC”, the “apparent Kd” value came out at 45.7 nM under setting [3] and 96.6 nM under setting [4].
Consider “AUGGACGUCGUAGGAUAUGUAGGAUUCUCGUACAUGAGGAUCACCCAUGUUGACGUCGAGGACGGACAGAAGGGCGGUGUCCAU”, for which the “apparent Kd” value stood at 42.3 nM under setting [1] and 8.01 nM under setting [2].
Take “AAUAUAAAGAGCUGGCUCAAUUUAACAUGAGGAUCACCCAUGUAGGAUAUCAGCACGAUAAGUGCUGAGAAGGACAUCCAGCUC”: the “apparent Kd” value by setting is: under setting [3], 16.7 nM; under setting [4], 36 nM.
